Data on 1 molecule can be found in ChEMBL document CHEMBL4024770, “Augmentation of Anticancer Drug Efficacy in Murine Hepatocellular Carcinoma Cells by a Peripherally Acting Competitive N-Methyl-d-aspartate (NMDA) Receptor Antagonist” (J Med Chem, 2017).

The target in data set [1] is Glutamate receptor ionotropic, kainate 3 (Rattus norvegicus, UniProt P42264). The experiment in a line: Displacement of [3H]-KA from recombinant homomeric rat GluK3a receptor expressed in baculovirus infected Sf9 insect cell membranes by scintillation counting method.
Data set [2] deals with Glutamate receptor ionotropic, kainate 1 (Rattus norvegicus, UniProt P22756). In words: Displacement of [3H]-SYM2081 from recombinant homomeric rat GluK1 (Q)1b receptor expressed in baculovirus infected Sf9 insect cell membranes by scintillation counting method. (In a radioligand displacement assay an active substance lowers the binding of a labelled ligand.)
Data set [3] concerns the target Glutamate receptor ionotropic, kainate 2 (Rattus norvegicus, UniProt P42260). In words: Displacement of [3H]-KA from recombinant homomeric rat GluK2 (V,C,R)a receptor expressed in baculovirus infected Sf9 insect cell membranes by scintillation counting method.
The next data set deals with Plasma. In words: Elimination half life in mouse plasma at 10 mg/kg, ip administered as bolus dose by LC-MS/MS analysis. In kind it is ADME, organism-based. The settings on record: in vivo. The procedure, abridged:
(§1)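 Adult male mice (25 ± 5 g) given a single 10 mg/kg i.p. bolus, prepared as a 5.0 mM solution in 0.9% NaCl. Animals were decapitated at five time points between 10 and 240 min. Plasma was precipitated with acetonitrile containing internal standard. Brain and liver were homogenized in water (1:3) and precipitated the same way. Analysis by LC-MS/MS, with AUC0–240, Cmax, tmax, t½β and liver/plasma ratio derived from the concentration-time data.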

A further data set has as its system Liver. The experiment in a line: Elimination half life in mouse liver at 10 mg/kg, ip administered as bolus dose by LC-MS/MS analysis. As to conditions: in vivo. The class given is ADME, organism-based. The procedure, abridged: as §1
The species named for data set [4] is Mus musculus. In words: Antagonist activity at NMDA receptor in Nras driven p53 deficient mouse HCC cell membranes assessed as LPS-stimulated PGE2 levels at 10 uM after 24 hrs by LC-MS/MS method (reference value: 162 +/- 7%). Set-up: scale not given: the % may be the effect or the level left. The procedure, abridged: (§2)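 Mouse Nras-driven p53−/− HCC cells in DMEM with 2 mM L-glutamine, 10% heat-inactivated FBS and penicillin/streptomycin. Cells incubated 24 h with or without antagonist, either without LPS or with 2.5 μg/mL LPS in the growth medium. Cells washed three times with ice-cold HBSS and lysed in acetonitrile on ice. PGE₂ in lysates measured by LC-MS/MS (LLOQ 1 nM) and expressed as % of control; n=3.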

Data set [5] deals with Brain. In words: Tmax in mouse brain at 10 mg/kg, ip administered as bolus dose by LC-MS/MS analysis. The class given is ADME, organism-based. As to conditions: in vivo. The procedure, abridged:
as §1

Data set [6] is described as follows: Liver to plasma partition coefficient in mouse at 10 mg/kg, ip administered as bolus dose by LC-MS/MS analysis. The class given is ADME, organism-based. The settings on record: other tissue. The method, boiled down:
as §1

In data set [7] the test system is Brain. In words: Drug uptake in mouse brain at 10 mg/kg, ip administered as bolus dose measured at 60 mins by LC-MS/MS analysis. In kind it is ADME, organism-based. As to conditions: in vivo, 1 h. The method, boiled down:
as §1

For data set [8], the species on record is Mus musculus. In words: Antagonist activity at NMDA receptor in Nras driven p53 deficient mouse HCC cell membranes assessed as inhibition of NMDA-induced intracellular Ca2+ transients at 25 to 40 uM […] by fluo-4AM dye-based fluorescence assay. The procedure, abridged: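 Mouse HCC cells were loaded with Fluo-4-AM (5 μM, 45 min), then washed out for 20 min in HEPES-buffered saline, pH 7.4. Ca2+ transients were evoked by 15 s applications of 150 μM NMDA via fast perfusion. This was done alone or with antagonist at 25 or […] μM, imaged at 495 nm excitation. Data were scored as % responding, mean ± SEM, n=5.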

Data set [9] is filed under the species Mus musculus. The experiment in a line: Antagonist activity at NMDA receptor in Nras driven p53 deficient mouse HCC cell membranes assessed as PGE2 levels at 10 uM after 24 hrs by LC-MS/MS method relative to control. Details: scale not given: the % may be the effect or the level left. The procedure, abridged: as §2
Data set [10] is filed under the species Mus musculus. The experiment in a line: Antagonist activity at NMDA receptor in Nras driven p53 deficient mouse HCC cell membranes assessed as LPS-stimulated PGE2 levels at 100 uM after 24 hrs by LC-MS/MS method (reference value: 162 +/- 7%). Set-up: scale not given: the % may be the effect or the level left. The procedure, abridged:
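Nras-driven p53−/− mouse HCC cells in DMEM/10% FBS were incubated 24 h with or without 100 μM compound. This was done without LPS and with LPS (2.5 μg/mL) in the growth medium. Cells were washed with ice-cold HBSS and lysed in acetonitrile on ice. PGE2 in the lysates was quantified by LC-MS/MS and expressed as % of control. Mean ± SEM, n=3; one-way ANOVA/Tukey.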

The species named for data set [11] is Mus musculus. In words: Antagonist activity at NMDA receptor in Nras driven p53 deficient mouse HCC cell membranes assessed as Slc7a5 protein expression levels at 10 uM by SMR/MRM analysis relative to control. Set-up: scale not given: the % may be the effect or the level left. The method, boiled down:
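Nras p53−/− mouse HCC cells were exposed to 10 μM for 48 h, washed, and pelleted. Crude membrane fractions (50 μg protein) were denatured in guanidine, reduced/alkylated and precipitated. They were then digested with Lys-C (rt, 3 h) and trypsin (37 °C, 16 h) with stable-isotope peptide standards. Slc7a5 was quantified by multiplexed SRM/MRM LC-MS/MS, one unique peptide per protein. Mean ± SEM, n=4, versus control.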

The species entered for data set [12] is Mus musculus. The experiment in a line: Antagonist activity at NMDA receptor in Nras driven p53 deficient mouse HCC cell membranes assessed as decrease in Abcc1 to 5 protein expression levels by measuring fluorescein accumulation at 10 uM preincubated for 24 hrs followed by compound wash out and addition of fluorescein measured after 30 mins by fluorescence assay relative to control. Set-up: scale not given: the % may be the effect or the level left. The method, boiled down: (§3)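 Nras p53−/− HCC cells (1 × 10⁵/well) were pretreated 24 h with or without 10 μM. They were then washed 3× in warm HBSS (choline chloride, pH 7.4) and incubated at 37 °C with probe in HBSS. Incubation was 30 min for [3H]-digoxin, 20 μM fluorescein or 10 μM sorafenib, and 5 min for [14C]-L-leucine or [14C]-D-glucose. Cells were washed ice-cold and lysed in 0.1 M NaOH. Read-out was scintillation, fluorescence or LC-MS/MS, normalized to protein.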

Data set [13] is filed under the species Mus musculus. In words: Antagonist activity at NMDA receptor in Nras driven p53 deficient mouse HCC cell membranes assessed as decrease in Slc2a1 protein expression levels by measuring [14C]-D-glucose accumulation at 10 uM preincubated for 24 hrs followed by compound wash out and addition of [14C]-D-glucose measured after 5 mins by scintillation counting method relative to control. Set-up: scale not given: the % may be the effect or the level left. The procedure, abridged:
as §3

For data set [14], the species on record is Mus musculus. The experiment in a line: Antagonist activity at NMDA receptor in Nras driven p53 deficient mouse HCC cell membranes assessed as potentiation of 2.5 uM sorafenib-mediated antiproliferative activity by measuring cell viability at 100 uM after 72 hrs by resazurin assay (reference value: […] +/- […]%). On the technique in general: Alamar Blue is a resazurin reagent that responds to reducing activity.

Data set [15] is filed under the species Mus musculus. In words: Antagonist activity at NMDA receptor in Nras driven p53 deficient mouse HCC cell membranes assessed as potentiation of 5 uM sorafenib-mediated antiproliferative activity by measuring cell viability at 100 uM after 72 hrs by resazurin assay (reference value: […] +/- […]%).

The structures appear in SMILES notation. Calls of active or inactive are those of the source. No cut-off for these calls is given here.

Sequence of Glutamate receptor ionotropic, kainate 1 (P22756 whole entry): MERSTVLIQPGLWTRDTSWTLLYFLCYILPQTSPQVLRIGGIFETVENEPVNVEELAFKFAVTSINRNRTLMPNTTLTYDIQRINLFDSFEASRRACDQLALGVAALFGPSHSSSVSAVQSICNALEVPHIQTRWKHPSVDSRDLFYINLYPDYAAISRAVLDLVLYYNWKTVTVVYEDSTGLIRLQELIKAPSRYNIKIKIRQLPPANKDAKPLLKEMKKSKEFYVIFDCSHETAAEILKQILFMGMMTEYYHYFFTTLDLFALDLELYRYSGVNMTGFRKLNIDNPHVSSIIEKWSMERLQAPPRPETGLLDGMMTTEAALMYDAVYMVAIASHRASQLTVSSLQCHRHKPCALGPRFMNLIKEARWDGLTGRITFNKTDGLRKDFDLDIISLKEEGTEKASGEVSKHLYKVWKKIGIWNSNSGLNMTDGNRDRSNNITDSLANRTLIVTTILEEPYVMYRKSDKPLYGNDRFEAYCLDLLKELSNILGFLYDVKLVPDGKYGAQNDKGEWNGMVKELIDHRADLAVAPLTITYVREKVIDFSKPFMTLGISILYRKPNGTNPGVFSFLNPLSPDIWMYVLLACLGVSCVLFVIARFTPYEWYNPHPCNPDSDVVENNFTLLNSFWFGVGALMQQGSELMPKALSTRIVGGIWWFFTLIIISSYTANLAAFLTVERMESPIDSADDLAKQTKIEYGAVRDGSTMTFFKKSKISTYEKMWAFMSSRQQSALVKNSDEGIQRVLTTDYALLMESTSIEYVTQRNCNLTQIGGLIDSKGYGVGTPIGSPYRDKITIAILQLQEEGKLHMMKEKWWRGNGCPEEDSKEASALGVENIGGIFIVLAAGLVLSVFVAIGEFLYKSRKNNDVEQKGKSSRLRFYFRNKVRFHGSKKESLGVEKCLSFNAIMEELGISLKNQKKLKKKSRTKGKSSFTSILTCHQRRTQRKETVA
Sequence of Glutamate receptor ionotropic, kainate 3 (P42264 whole entry): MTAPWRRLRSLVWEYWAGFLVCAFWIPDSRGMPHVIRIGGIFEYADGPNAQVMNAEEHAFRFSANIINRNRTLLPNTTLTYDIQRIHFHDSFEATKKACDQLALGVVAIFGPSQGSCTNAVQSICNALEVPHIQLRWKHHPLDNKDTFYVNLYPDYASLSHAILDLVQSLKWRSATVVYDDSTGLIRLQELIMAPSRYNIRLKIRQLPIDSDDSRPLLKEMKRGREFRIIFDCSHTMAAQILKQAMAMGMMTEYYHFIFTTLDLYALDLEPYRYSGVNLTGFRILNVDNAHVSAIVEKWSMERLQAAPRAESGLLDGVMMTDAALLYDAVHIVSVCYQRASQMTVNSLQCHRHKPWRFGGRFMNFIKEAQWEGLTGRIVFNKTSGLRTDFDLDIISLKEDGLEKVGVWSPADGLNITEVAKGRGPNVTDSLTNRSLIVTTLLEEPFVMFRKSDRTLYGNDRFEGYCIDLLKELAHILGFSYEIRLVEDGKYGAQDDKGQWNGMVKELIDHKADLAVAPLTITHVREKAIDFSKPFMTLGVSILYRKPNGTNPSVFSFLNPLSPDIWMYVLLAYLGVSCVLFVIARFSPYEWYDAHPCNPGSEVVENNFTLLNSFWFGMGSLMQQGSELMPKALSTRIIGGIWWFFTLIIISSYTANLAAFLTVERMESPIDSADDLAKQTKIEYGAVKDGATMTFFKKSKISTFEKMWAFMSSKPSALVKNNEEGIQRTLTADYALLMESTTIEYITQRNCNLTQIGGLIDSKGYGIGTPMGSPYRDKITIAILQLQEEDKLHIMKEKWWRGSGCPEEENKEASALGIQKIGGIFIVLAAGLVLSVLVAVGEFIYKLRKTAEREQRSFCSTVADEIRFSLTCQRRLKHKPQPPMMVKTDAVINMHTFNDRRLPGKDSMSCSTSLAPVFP
Sequence of Glutamate receptor ionotropic, kainate 2 (P42260 whole entry): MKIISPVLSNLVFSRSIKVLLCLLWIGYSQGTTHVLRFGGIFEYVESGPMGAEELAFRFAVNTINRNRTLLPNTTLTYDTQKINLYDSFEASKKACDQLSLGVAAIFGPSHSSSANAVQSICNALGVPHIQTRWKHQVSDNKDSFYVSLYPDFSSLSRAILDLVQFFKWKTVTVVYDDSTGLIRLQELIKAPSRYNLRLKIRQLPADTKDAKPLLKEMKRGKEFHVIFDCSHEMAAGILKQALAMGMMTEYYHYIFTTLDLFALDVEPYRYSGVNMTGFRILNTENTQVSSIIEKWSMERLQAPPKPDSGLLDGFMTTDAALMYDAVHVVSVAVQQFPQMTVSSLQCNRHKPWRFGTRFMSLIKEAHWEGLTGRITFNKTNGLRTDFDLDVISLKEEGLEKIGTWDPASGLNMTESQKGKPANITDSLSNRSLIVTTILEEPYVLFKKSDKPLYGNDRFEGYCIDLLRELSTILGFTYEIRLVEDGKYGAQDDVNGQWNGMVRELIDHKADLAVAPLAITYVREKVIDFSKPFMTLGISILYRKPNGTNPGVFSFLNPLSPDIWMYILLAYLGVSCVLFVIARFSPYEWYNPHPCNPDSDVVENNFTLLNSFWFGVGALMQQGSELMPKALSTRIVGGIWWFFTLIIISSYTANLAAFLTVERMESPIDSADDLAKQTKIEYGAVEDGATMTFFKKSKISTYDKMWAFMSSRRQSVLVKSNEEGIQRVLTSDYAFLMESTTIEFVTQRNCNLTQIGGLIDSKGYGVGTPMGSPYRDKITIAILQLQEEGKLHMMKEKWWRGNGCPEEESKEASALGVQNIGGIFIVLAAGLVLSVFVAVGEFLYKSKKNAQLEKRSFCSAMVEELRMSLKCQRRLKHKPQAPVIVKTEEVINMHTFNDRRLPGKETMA

As usually defined, the Ki is the dissociation constant of the complex between target and ligand, obtained from inhibition or displacement. As a reminder, the Tmax is the time from dosing to the highest level. Usually Kp stands for tissue or fluid exposure divided by exposure in the circulation. As to `Cl.O=C(O)c1cc([C@H]2CCN[C@@H]2C(=O)O)ccc1Cl`, the Ki in data set [1] is 131 µM; in data set [2], 154 µM; in data set [3], over 100 µM. Further, the “beta t1/2” value in the data set with Plasma worked out at 30 min; in the data set with Liver, 36 min. Besides, the Activity in the data set filed under Mus musculus [4] is 127%; in the data set filed under Mus musculus [9], 68%; in the data set listed under Mus musculus [10], 96%; in the data set listed under Mus musculus [11] it was 24%; in the data set listed under Mus musculus [12] it was 201%; in the data set listed under Mus musculus [13], 84%. For the same molecule, the Activity in the data set listed under Mus musculus [14] is 30%; in the data set listed under Mus musculus [15], 35%. For the same molecule, in the data set with Brain [5], the Tmax stood at 30 min. The Kp in data set [6] is 0.19. In the data set on Brain [7], this molecule registered a Drug uptake of 0.1 nmol/g. Moreover, the inhibition result in the data set listed under Mus musculus [8] was “Active”.
